Assay results as given in ChEMBL document CHEMBL3098007, “Synthesis of 3-heteryl substituted pyrrolidine-2,5-diones via catalytic Michael reaction and evaluation of their inhibitory activity against InhA and Mycobacterium tuberculosis” (Eur J Med Chem, 2014).
≈ marks a conversion by molar mass, not a printed value.

Assays:
[1] = Cytotoxicity against human GM637 cells after 4 days by WST-1 assay; assay type: cell-based; conditions: GM637, 96 h
Method in brief: (§1)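 Cells cultured in DMEM with 10% fetal calf serum. Seeded at 3000 cells/well, treated 24 h later with 9 concentrations from 100 nM to 100 µM, 8 replicates each. Viability read by WST-1 after 4 days of treatment. IC50 derived by curve fitting.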

[2] = test system: Mycobacterium tuberculosis; experiment: Antimicrobial activity against Mycobacterium tuberculosis H37Rv after 21 days by micro-broth dilution method; assay type: functional; conditions: 504 h
[3] = test system: HCT-116; experiment: Cytotoxicity against human HCT116 cells after 4 days by WST-1 assay; assay type: cell-based; conditions: HCT-116, 96 h; method in brief: as §1

| Compound | IC50 [1] | MIC [2] | IC50 [3] |
| --- | --- | --- | --- |
| O=C1CC(Sc2nc[nH]n2)C(=O)N1c1ccccc1 (stereo not drawn) | 15 µM | 18.2 µM (≈ 4.99 µg/mL) | 17 µM |
| O=C(c1ccc2[nH]ccc2c1)N1CCN(C2c3ccccc3-c3ccccc32)CC1 | – | > 318 µM | – |
| COc1ccc(N2C(=O)CC(Sc3nnc[nH]3)C2=O)cc1 (stereo not drawn) | – | 16.4 µM (≈ 4.99 µg/mL) | – |
| O=C1CC(N2CCN(C3c4ccccc4-c4ccccc43)CC2)C(=O)N1c1ccccc1 (stereo not drawn) | > 100 µM | 94.4 µM (≈ 40 µg/mL) | > 100 µM |
| O=C1CC(N2CCN(C3c4ccccc4-c4ccccc43)CC2)C(=O)N1Cc1ccccc1 (stereo not drawn) | – | 91.4 µM (≈ 40 µg/mL) | – |
| O=C1CC(N2CCc3ccccc3C2)C(=O)N1c1ccccc1 (stereo not drawn) | > 100 µM | 8.2 µM (≈ 2.51 µg/mL) | > 100 µM |
| O=C1CC(N2CCc3ccccc3C2)C(=O)N1Cc1ccccc1 (stereo not drawn) | > 100 µM | 31.2 µM (≈ 10 µg/mL) | > 100 µM |
| O=C1CC(n2ccnc2)C(=O)N1c1ccccc1 (stereo not drawn) | > 100 µM | 82.9 µM (≈ 20 µg/mL) | > 100 µM |
| COc1ccc(N2C(=O)CC(n3ccnc3)C2=O)cc1 (stereo not drawn) | – | 55.3 µM (≈ 15 µg/mL) | – |
| O=C1CC(c2c(-c3ccccc3)cc3ccccn23)C(=O)N1c1ccccc1 (stereo not drawn) | > 100 µM | 109 µM (≈ 40 µg/mL) | > 100 µM |
| O=C1CC(c2c(-c3ccccc3)cc3ccccn23)C(=O)N1Cc1ccccc1 (stereo not drawn) | – | 52.6 µM (≈ 20 µg/mL) | – |
| O=C1CC(c2c3c([N+](=O)[O-])cc([N+](=O)[O-])cc3c3ccccn23)C(=O)N1c1ccccc1 (stereo not drawn) | > 100 µM | 46.5 µM (≈ 20 µg/mL) | > 100 µM |
| NNC(=O)c1ccncc1 [ISONIAZID] | – | 0.4 µM (≈ 0.0549 µg/mL) | – |
| Oc1cc(Cl)ccc1Oc1ccc(Cl)cc1Cl [TRICLOSAN] | – | 34.5 µM (≈ 9.99 µg/mL) | – |
